Measured values from ChEMBL document CHEMBL3808301, “Bioactive Iridoid Glycosides from the Whole Plants of Rehmannia chingii” (J Nat Prod, 2016).

What was measured:
[1] = system: A549; assay: Cytotoxicity against human A549 cells by MTT assay; format: functional, cell-based
[2] = system: HT-29; assay: Cytotoxicity against human HT-29 cells by MTT assay; format: functional, cell-based
[3] = Cytotoxicity against human Bel7402 cells by MTT assay; format: functional, cell-based; settings: Bel-7402
[4] = Cytotoxicity against human BGC823 cells by MTT assay; format: functional, cell-based; settings: BGC-823
[5] = system: A2780; assay: Cytotoxicity against human A2780 cells by MTT assay; format: functional, cell-based
[6] = system: HepG2; assay: Hepatoprotective activity against APAP-induced toxicity in human HepG2 cells assessed as cell survival rate at 10 uM incubated for 48 hrs by MTT assay; format: functional; settings: HepG2, 48 h, read-out: Survival
Procedure, shortened: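 HepG2 cells grown in DMEM with 10% fetal calf serum and penicillin/streptomycin at 37 °C, 5% CO2, then seeded and incubated overnight. Test sample (10 μM) added together with APAP (final 8 mM) for 48 h. MTT at 0.5 mg/mL for 4 h, formazan dissolved in DMSO, absorbance read at 570 nm. Survival given as % of normal cells; bicyclol (10 μM) positive control; n = 3.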

[7] = Cytotoxicity against mouse BV2 cells assessed as cell viability by MTT assay; format: cell-based, BV-2; settings: read-out: Activity
Procedure, shortened: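 Murine microglial BV2 cells under the LPS-activation conditions of the NO assay. Viability read by MTT and expressed as a percentage of the LPS-only treatment group. Means ± SD from three independent experiments.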

[8] = system: BV-2; assay: Inhibition of LPS-induced NO production in mouse BV2 cells assessed as reduction in nitrite level pretreated for 24 hrs before LPS treatment for additional 24 hrs by Griess reaction method; format: functional, cell-based
Procedure, shortened: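 BV2 microglia plated and preincubated 24 h, then exposed to LPS 0.3 μg/mL for a further 24 h. Nitrite in the culture supernatant measured by Griess reaction at OD 550 nm against a NaNO2 standard. Curcumin served as positive control. IC50 given as mean ± SD of three independent experiments.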

IC50 [8] [µM]	Compound	IC50 [1] [µM]	IC50 [2] [µM]	IC50 [3] [µM]	IC50 [4] [µM]	IC50 [5] [µM]	viability at 10 µM [6] [%]	viability [7] [%]
	C[C@]1(O)C[C@@H](O)[C@@H]2C[C@H](O[C@H]3C[C@@](C)(O)[C@@H]4[C@@H](O[C@H]5O[C@@H](CO)[C@H](O)[C@@H](O)[C@@H]5O)OC=C[C@@H]43)O[C@@H](O[C@H]3O[C@@H](CO)[C@H](O)[C@@H](O)[C@@H]3O)[C@@H]21	> 10	> 10	> 10	> 10	> 10		
	C[C@]1(O)C=CC2=CCO[C@@H](O[C@@H]3O[C@H](CO)[C@@H](O)[C@H](O)[C@H]3O)[C@@H]21	> 10	> 10	> 10	> 10	> 10		
	C[C@]1(O)C[C@@H](O)[C@@H]2C[C@@H](O[C@H]3C[C@@](C)(O)[C@@H]4[C@@H](O[C@H]5O[C@@H](CO)[C@H](O)[C@@H](O)[C@@H]5O)OC=C[C@@H]43)O[C@@H](O[C@H]3O[C@@H](CO)[C@H](O)[C@@H](O)[C@@H]3O)[C@@H]21	> 10	> 10	> 10	> 10	> 10		
	C[C@H]1[C@H]2[C@H](O[C@@H]3O[C@H](COC(=O)/C=C/c4ccccc4)[C@@H](O)[C@H](O)[C@H]3O)OC=C(C(=O)O)[C@H]2C[C@@H]1O	> 10	> 10	> 10	> 10	> 10	65.9	
	CC(/C=C/[C@@]1(O)C(C)(C)CCC[C@@]1(C)O)=C\C(=O)O[C@@H]1C[C@](C)(O)[C@H]2[C@H](O[C@@H]3O[C@H](CO)[C@@H](O)[C@H](O)[C@H]3O)OC=C[C@H]21 [REHMAGLUTOSIDE F]	> 10	> 10	> 10	> 10	> 10	63.4	
	C[C@]1(O)C[C@@H](O)[C@@H]2C=CO[C@@H](O[C@@H]3O[C@H](CO)[C@@H](O)[C@H](O[C@@H]4C[C@@H]5[C@H]([C@H](O[C@@H]6O[C@H](CO)[C@@H](O)[C@H](O)[C@H]6O)O4)[C@@](C)(O)C[C@H]5O)[C@H]3O)[C@@H]21	> 10	> 10	> 10	> 10	> 10		
	C[C@]1(O)C[C@@H](O[C@@H]2O[C@H](CO)[C@@H](O)[C@H](O)[C@H]2O)[C@@H]2C=CO[C@@H](O[C@@H]3O[C@H](CO)[C@@H](O)[C@H](O)[C@H]3O)[C@@H]21	> 10	> 10	> 10	> 10	> 10		
2.5	CC(/C=C/[C@@]1(O)C(C)(C)CCC[C@@]1(C)O)=C\C(=O)O[C@H]1[C@H](O[C@@H]2OC=C[C@H]3[C@H](O)[C@@H]4O[C@]4(CO)[C@@H]23)O[C@H](CO)[C@@H](O)[C@@H]1O	> 10	> 10	> 10	> 10	> 10		91.7
	C[C@]1(O)C[C@@H](O)[C@]2(O)C=CO[C@@H](O[C@@H]3O[C@H](CO)[C@@H](O)[C@H](O)[C@H]3O)[C@@H]21	> 10	> 10	> 10	> 10	> 10		
	C[C@]1(O)[C@H](O)C=C2C=CO[C@@H](O[C@@H]3O[C@H](CO)[C@@H](O)[C@H](O)[C@H]3O)[C@@H]21	> 10	> 10	> 10	> 10	> 10		
	OC[C@H]1O[C@H](OC[C@H]2O[C@@H](O[C@@H]3OC=C[C@H]4[C@H](O)[C@@H]5O[C@]5(CO)[C@@H]34)[C@H](O)[C@@H](O)[C@@H]2O)[C@H](O)[C@@H](O)[C@H]1O	> 10	> 10	> 10	> 10	> 10		
0.52	COc1cc(/C=C/C(=O)CC(=O)/C=C/c2ccc(O)c(OC)c2)ccc1O [CURCUMIN]							93.4
	C[C@]1(O)C[C@@H](O)[C@@H]2C=CO[C@@H](O[C@@H]3O[C@H](CO)[C@@H](O)[C@H](O)[C@H]3O)[C@@H]21	> 10	> 10	> 10	> 10	> 10	69.9	
	O=C(O[C@H]1[C@@H]2C=CO[C@@H](O[C@@H]3O[C@H](CO)[C@@H](O)[C@H](O)[C@H]3O)[C@@H]2[C@@]2(CO)O[C@@H]12)c1ccc(O)cc1 [CATALPOSIDE]	> 10	> 10	> 10	> 10	> 10		
	COC(=O)c1cc(OC)c2c(c1-c1c(CO)cc(OC)c3c1OCO3)OCO2 [BICYCLOL]						66.5	
	CC(/C=C/[C@@]1(O)C(C)(C)CCC[C@@]1(C)O[C@@H]1O[C@H](C)[C@@H](O)[C@H](O)[C@H]1O)=C\C(=O)O[C@@H]1C[C@](C)(O)[C@H]2[C@H](O[C@@H]3O[C@H](CO)[C@@H](O)[C@H](O)[C@H]3O)OC=C[C@H]21	> 10	> 10	> 10	> 10	> 10		
	C[C@@]1(O)[C@@H]2C(=C[C@H]1O[C@@H]1O[C@H](C(=O)O)[C@@H](O)[C@H](O)[C@H]1O)C=CO[C@H]2O[C@@H]1O[C@H](CO)[C@@H](O)[C@H](O)[C@H]1O	> 10	> 10	> 10	> 10	> 10		
	OCC1=C[C@@H](O)[C@]2(O[C@@H]3O[C@H](CO)[C@@H](O)[C@H](O)[C@H]3O[C@H]3O[C@@H](CO)[C@H](O)[C@@H](O)[C@@H]3O[C@@H]3O[C@H](CO)[C@@H](O)[C@H](O)[C@H]3O)C=CO[C@@H](O[C@@H]3O[C@H](CO)[C@@H](O)[C@H](O)[C@H]3O)[C@H]12	> 10	> 10	> 10	> 10	> 10	64	
	OCC1=C[C@@H](O)[C@@H]2C=CO[C@@H](O[C@@H]3O[C@H](CO)[C@@H](O)[C@H](O)[C@H]3O)[C@H]12 [AUCUBIN]	> 10	> 10	> 10	> 10	> 10		
	OCC1=C[C@@H](O)[C@]2(O[C@@H]3O[C@H](CO)[C@@H](O)[C@H](O)[C@H]3O)C=CO[C@@H](O[C@@H]3O[C@H](CO)[C@@H](O)[C@H](O)[C@H]3O)[C@H]12	> 10	> 10	> 10	> 10	> 10		
	COc1cc(/C=C/C(=O)O[C@H]2[C@@H]3C=CO[C@@H](O[C@@H]4O[C@H](CO)[C@@H](O)[C@H](O)[C@H]4O)[C@@H]3[C@@]3(CO)O[C@@H]23)ccc1O	> 10	> 10	> 10	> 10	> 10		
	C[C@]1(O)CCC2=CCO[C@@H](O[C@@H]3O[C@H](CO)[C@@H](O)[C@H](O)[C@H]3O)[C@@H]21	> 10	> 10	> 10	> 10	> 10		
	OC[C@H]1O[C@@H](O[C@@H]2OC=C[C@H]3[C@H](O[C@@H]4O[C@H](CO)[C@@H](O)[C@H](O)[C@H]4O)[C@@H]4O[C@]4(CO)[C@@H]23)[C@H](O)[C@@H](O)[C@@H]1O	> 10	> 10	> 10	> 10	> 10		
	OCC1=C[C@@H](O)[C@]2(O[C@@H]3O[C@H](CO)[C@@H](O)[C@H](O)[C@H]3O[C@H]3O[C@@H](CO)[C@H](O)[C@@H](O)[C@@H]3O)C=CO[C@@H](O[C@@H]3O[C@H](CO)[C@@H](O)[C@H](O)[C@H]3O)[C@H]12	> 10	> 10	> 10	> 10	> 10		

Compound	IC50 [8] [µM]	IC50 [1] [µM]	IC50 [2] [µM]	IC50 [3] [µM]	IC50 [4] [µM]	IC50 [5] [µM]	viability at 10 µM [6] [%]	viability [7] [%]
OC[C@H]1O[C@@H](O[C@@H]2OC=C[C@H]3[C@H](O)[C@@H]4O[C@]4(CO)[C@@H]23)[C@H](O)[C@@H](O)[C@@H]1O [CATALPOL]	7.3	> 10	> 10	> 10	> 10	> 10	69.1	86.1
